Compound activity (PubChem BioAssay)
pPAFAH FP inh: pPAFAH enzyme inhibitors, primary screen, biochemical, fluorescence polarization, human | Platelet-activating factor acetylhydrolase (Homo sapiens), Q13093 | recombinant pPAFAH, FP-rhodamine probe fluorescence polarization | inhibition, % at 3.39 µM | actives 1.5% (n = 330,000) | AID 463082, 2010;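 active = inhibition above the mean inhibition across the screen plus 3 SD, cut at about 25% in these data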;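 note: inhibitors block binding of the rhodamine activity-based probe so polarization drops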
PAFAH2 inh: PAFAH2 enzyme inhibitors, primary screen, biochemical, fluorescence polarization, human. recombinant PAFAH2, FP-rhodamine activity probe. inhibition, % at 3.39 µM. actives 0.99% (n = 340,000). AID 492956, 2010;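 active = inhibition above the mean over all tested compounds plus 3 SD, cut at about 30% in these data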;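 note: inhibitors block probe labeling of enzyme so polarization drops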
VIM-2 inh: VIM-2 metallo-beta-lactamase inhibitors, primary screen, biochemical, epi-absorbance readout, Pseudomonas aeruginosa enzyme | purified VIM-2, nitrocefin hydrolysis, epi-absorbance fluorescence | inhibition, % at 5.6 µM | actives 0.89% (n = 290,000);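 active = inhibition above the mean of all tested compounds plus 3 SD, cutoff set per screening run, cut at about 7.5% in these data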;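 note: red hydrolysis product quenches plate fluorescence so inhibitors raise well fluorescence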
PAFAH1B2 inh: PAFAH1B2 enzyme inhibitors, primary screen, biochemical, fluorescence polarization, human; actives 1.2% (n = 340,000); recombinant PAFAH1B2, FP-rhodamine activity probe; AID 492953, 2010; inhibition, % at 3.39 µM;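 active = inhibition above the mean of all tested compounds plus 3 SD, cut at about 24% in these data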
Target sequence (P68402 whole entry, looked up): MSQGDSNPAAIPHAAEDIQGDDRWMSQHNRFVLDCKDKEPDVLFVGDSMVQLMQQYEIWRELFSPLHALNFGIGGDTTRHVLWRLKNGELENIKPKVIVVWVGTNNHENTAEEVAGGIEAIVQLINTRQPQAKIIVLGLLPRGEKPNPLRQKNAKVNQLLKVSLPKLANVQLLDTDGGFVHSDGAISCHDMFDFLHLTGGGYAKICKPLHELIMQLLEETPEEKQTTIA
IMP-1 inhibitor: IMP-1 metallo-beta-lactamase inhibitors, primary screen, biochemical, epi-absorbance readout, Pseudomonas aeruginosa enzyme | purified IMP-1, nitrocefin hydrolysis, epi-absorbance fluorescence | inhibition, % at 5.6 µM | actives 0.45% (n = 290,000) | metallo-beta-lactamase IMP-1 (Pseudomonas aeruginosa);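 active = inhibition above the mean plus 3 SD of all compounds in the same screening run, cut at about 4.5% in these data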
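Test system: recombinant IMP-1 enzyme, purified / Medium: HEPES buffer pH 7.1 with ZnSO4 and Brij 35 / Doses: single dose, 5.6 µM / Times: 25 °C, 15 min preincubation, 25 min reaction / Detection: Epi-absorbance via hydrolysed-nitrocefin quenching of white-plate fluorescence, 480/530 nm, EDTA stop / Evaluation: percent inhibition from optical density relative to buffer-blank wells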
PAFAH1B3 inh: PAFAH1B3 enzyme inhibitors, primary screen, biochemical, fluorescence polarization, human; Platelet-activating factor acetylhydrolase IB subunit alpha1 (Homo sapiens), Q15102; recombinant PAFAH1B3, FP-rhodamine probe; inhibition, % at 3.39 µM; actives 0.28% (n = 340,000); AID 492972, 2010;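 active = inhibition above the screen-wide average of all tested compounds plus 3 SD, cut at about 25% in these data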
Target sequence (Q15102 whole entry, looked up): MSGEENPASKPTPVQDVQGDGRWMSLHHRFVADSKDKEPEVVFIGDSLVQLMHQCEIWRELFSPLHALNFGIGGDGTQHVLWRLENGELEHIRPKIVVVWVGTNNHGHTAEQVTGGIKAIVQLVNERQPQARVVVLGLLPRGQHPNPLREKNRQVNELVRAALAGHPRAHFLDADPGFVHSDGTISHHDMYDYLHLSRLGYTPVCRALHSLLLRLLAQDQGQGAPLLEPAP
Each line names hits and unclear results; the compound was inactive in the other large screens. Hits are enriched below; roughly 3.6% of the tested compounds scored in any of these assays.

O=C1OC(c2ccccc2)Cc2cc(C(=O)N3CCN(c4ccc(F)cc4)CC3)ccc21 (configuration not stated)	none (no result: pPAFAH FP inh, VIM-2 inh, IMP-1 inhibitor)
COc1ccc2c(CC(=O)N3CCN(S(=O)(=O)c4ccc(F)cc4)CC3)coc2c1	none (no result: VIM-2 inh, IMP-1 inhibitor)
CC(=O)c1ccc(OCCCC(=O)OCc2nnc(-c3ccc(Cl)cc3)o2)cc1	none
COc1cc2nc(CN3C(=O)c4ccccc4C3=O)oc(=O)c2cc1OC	none
O=C(Cn1cnc2scc(-c3ccccc3)c2c1=O)NCc1ccco1	pPAFAH FP inh 25
Cc1cc(Br)ccc1NC(=O)CNC(=O)c1cnn(C)c1	none (no result: VIM-2 inh, IMP-1 inhibitor)
O=C(O)C1C2CCC(CC2)C1C(=O)N1CCN(Cc2ccc(F)cc2)CC1 (configuration not stated)	IMP-1 inhibitor 15
O=C(CN(c1cccc(Br)c1)S(=O)(=O)c1ccccc1)N/N=C/c1cc([N+](=O)[O-])ccc1O	pPAFAH FP inh 25 (no result: PAFAH2 inh, VIM-2 inh, PAFAH1B2 inh, IMP-1 inhibitor, PAFAH1B3 inh)
Cn1c(C(=O)NCCCN2CCc3ccccc3C2)cc2c(=O)n(C)c3ccccc3c21	VIM-2 inh 9.8
O=C1c2ccccc2C(=O)c2c1cccc2N1CCCC1	none
O=C(O)c1cc(NN=Nc2cccc(S(=O)(=O)O)c2)cc([N+](=O)[O-])c1	none
Cc1ccc(C(=O)O/N=C(\c2ccccc2)c2ccncc2)cc1	none (no result: PAFAH2 inh, PAFAH1B2 inh, PAFAH1B3 inh)
CCOc1cc(/C=C2\N=C(SC(C)C(N)=O)N(c3ccc(OC(F)F)cc3)C2=O)ccc1O (configuration not stated)	none
CCOC(=O)C1=C(COC(=O)CCc2ccccc2)NC(=O)NC1C (configuration not stated)	none (no result: VIM-2 inh, IMP-1 inhibitor)
CC(=O)Nc1ccc(/C=N/NC(=S)NC(C)C)cc1	none
Cc1ccc(-n2nc3cc(C)c(N)cc3n2)cc1	none
CCCCN(c1nc2ccccc2nc1Cl)S(=O)(=O)c1ccc(C)cc1	none
Cc1cccn2c(=O)c3cc(C(=O)NC4CCCCC4)n(C)c3nc12	none
CCN1C(=O)[C@H]2[C@@H](c3ccc(SC4CCCCC4)cc3)N3CCCC[C@@]3(C(=O)OC)[C@H]2C1=O	none (no result: VIM-2 inh, IMP-1 inhibitor)
CC(C)c1ccc(-c2nc(N3CCOCC3)[nH]c(=O)c2C#N)cc1	PAFAH1B2 inh 33
O=C(CSc1ccc2nnc(-c3cccs3)n2n1)N1CCCC1	VIM-2 inh 8.1
CC(C)c1ccc(OCC(=O)NC(C)c2ccccc2)cc1 (configuration not stated)	PAFAH1B2 inh 29
COc1ccc(/C=C\C(=O)CC(O)(c2ccccc2)C(F)(F)F)cc1 (configuration not stated)	PAFAH1B2 inh 30
CCC(=O)OCC(=O)Nc1cc(C)c(C)cc1[N+](=O)[O-]	none
C[C@H](CO)N1C[C@H](C)[C@@H](CN(C)C(=O)Nc2ccc3c(c2)OCO3)Oc2ccc(NS(=O)(=O)c3ccccc3)cc2C1=O	none (no result: VIM-2 inh, IMP-1 inhibitor)
Cc1nc(Cl)sc1C(=O)Nc1cccc(Cl)c1	none
Cc1cccc(-n2nc3c(c2NC(=O)c2ccco2)CSC3)c1C	pPAFAH FP inh 30.9
CCC1CCCCN1CCCNC(=O)c1ccc2nc(N3CCC(C)CC3)sc2c1 (configuration not stated)	none
C/C(=N\NC(=O)c1ccc2c(c1)OCO2)c1ccc(NC(=O)CCCC(=O)O)cc1	none (no result: pPAFAH FP inh)
O=C1NC(=S)N/C1=C/c1cccn1-c1ccc([N+](=O)[O-])cc1	pPAFAH FP inh 32
CN(CC(=O)Nc1ccccc1Cl)C(=O)Cn1cnc2ccc(Cl)cc2c1=O	none (no result: VIM-2 inh, IMP-1 inhibitor)
Cc1ccc(C(=O)N2CCN(C)CC2)cc1S(=O)(=O)N1CCCCCC1	none
Cc1cc(OCC(=O)N2CCOCC2)cc2oc(=O)c3ccccc3c12	VIM-2 inh 9.5
Cc1ccc(NC2=C(N3CCOCC3)C(=O)c3ccccc3C2=O)cc1	PAFAH2 inh 33, PAFAH1B3 inh 33
Clc1ccccc1CSc1nnc([C@@H]2CCCN2)o1	none
CCN1CCN(c2ccc(NC(=O)CCc3c(C)nc4c(-c5ccccc5)c(C)nn4c3C)cc2)CC1	IMP-1 inhibitor 4.9
CNC(=O)COC(=O)CCC(=O)c1cccs1	none
Nc1ncnc2nc(SCC(=O)Nc3ccccc3F)[nH]c12	none
COC(=O)c1ccc(NC(=O)c2ccc(NC(=O)c3ccco3)cc2)cc1	IMP-1 inhibitor 4.7
CC1CCCC(C)N1C(=O)COC(=O)Cc1ccc(F)cc1 (configuration not stated)	none
CCc1ccc(OCc2cccc(C(=O)N/N=C\c3cnn(C)c3C)c2)cc1	IMP-1 inhibitor 6.4 (no result: pPAFAH FP inh)
Cc1cccc(C(=O)O/N=C/c2ccc(Br)cc2)c1	PAFAH2 inh 72.8, PAFAH1B2 inh 37.4
CCc1c(C)c2cc(Cl)c(O)c(CN(CC)CC)c2oc1=O	IMP-1 inhibitor 8.8
CCN1C(=O)c2ccc(C(=O)NCc3ccco3)cc2C1=O	none
O=C(NCCc1ccccc1)c1ccc2c(c1)S(=O)(=O)N=C1CCCCCN12	none (no result: VIM-2 inh, IMP-1 inhibitor)
Cc1cc(C)nc(SCC(=O)N/N=C/c2cccn2-c2ccc(O)cc2)n1	PAFAH1B2 inh 28
COc1ccc(C(=O)O)cc1S(=O)(=O)N1CCCc2ccccc21	PAFAH1B2 inh 26
N#Cc1c2c(c(NCc3cccnc3)n3c1nc1ccccc13)CCC2	VIM-2 inh 11.8
CO/N=C(/CS(=O)Cc1ccc(Cl)cc1)c1ccc(Cl)cc1 (configuration not stated)	pPAFAH FP inh 27
CCOC(=O)Cn1c(=O)oc2cc(S(=O)(=O)Nc3cccc(C)c3)ccc21	pPAFAH FP inh 26
Cc1ccc(CSc2ncnc3c2cnn3Cc2ccccc2)cc1	IMP-1 inhibitor 6.7
N#CC1C(=N)Cc2ccccc2-c2ccccc21 (configuration not stated)	none (no result: pPAFAH FP inh, VIM-2 inh, IMP-1 inhibitor)
COc1ccc2ccc3c(c2c1)N=CC1(O3)N(C)c2ccccc2C1(C)C (configuration not stated)	pPAFAH FP inh 33.1
Cc1nn(-c2ccccc2)c2nc(N)c(C#N)c(-c3ccc(O)c(O)c3)c12	pPAFAH FP inh 30.8, PAFAH1B3 inh 32.3
CCOc1ccc(N(C)Cc2cc(=O)oc3ccc(OCC)cc23)cc1	none (no result: pPAFAH FP inh)
CCOC(=O)c1sc(NC(=O)C2CC(=O)N(c3ccccc3OC)C2)nc1C (configuration not stated)	none (no result: VIM-2 inh, IMP-1 inhibitor)
Cc1cccc(-n2c(-c3ccoc3C)n[nH]c2=S)c1	VIM-2 inh 9.1
CC(=O)c1cccc(NC(=S)N2CCN(S(=O)(=O)c3ccccc3)CC2)c1	none (no result: pPAFAH FP inh)
CCOc1ccccc1NC(=O)C(=O)N/N=C/c1cc(Br)ccc1O	pPAFAH FP inh 26.3
Cc1nc(NCC(c2ccccc2)N(C)C)c2c(C)c(C)sc2n1 (configuration not stated)	VIM-2 inh 7.8
COc1ccc(NS(=O)(=O)c2ccc(N3CCOCC3)c(NC(=O)c3cccc(F)c3)c2)cc1	pPAFAH FP inh 32.8
CC[n+]1c(/C=C/N(C)c2ccccc2)oc2ccc(Cl)cc21	none
O=S(=O)(Nc1ccc2c3c(cccc13)CC2)c1ccc(F)cc1	IMP-1 inhibitor 7.8
N#Cc1ccc(OCC(=O)OCC(=O)c2ccccc2)cc1	none (no result: VIM-2 inh, IMP-1 inhibitor)
N#Cc1sc2nc3c(cc2c1N)CCCC3	IMP-1 inhibitor 16.6
CCOC(=O)c1cnc(-n2cc(C)cn2)nc1NCc1ccc2c(c1)OCO2	VIM-2 inh 8.1
